The nature of assay [1]: hit retest on RPL19A-GFP reporter strain – cell-based, S. cerevisiae, flow cytometry, cherry picks, mother/daughter gates, confirmation (AID 2270;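 active = GFP response below 50% of the DMSO control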). The following applies: 3 h, at 10 µM, stronger effect = lower value, 100 = same GFP as DMSO wells.
Assay [2] in a line: yeast TOR pathway reporter LAP4-GFP change – cell-based, cherry picks, flow cytometry, mother/daughter gates, confirmation (AID 2271;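 active = GFP response above 150% of the DMSO control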;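 also: ratio of sample to DMSO plate mean so 100% equals DMSO level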). The settings on record: S. cerevisiae LAP4-GFP strain, 3 h, at 10 µM, stronger effect = higher value, 100 means same as DMSO control. An outline of the steps:
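System – GFP-fusion yeast strain · Amount – 0.2 OD600 cells · Buffer or medium – SC growth medium · Dosing – single test-compound dose, 10 µM final · Schedule – 3 h treatment at 30 °C with rotation · Detection – GFP by flow cytometry · Read-out – per-gate (all, mother, daughter) GFP response vs DMSO · Benchmarks – positive rapamycin (400 ng/mL), negative DMSO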

Assay [3] is described as follows: TOR pathway reporter MEP2-GFP, retest of hits – S. cerevisiae, flow cytometry GFP, cherry picks, confirmation (AID 2272;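 active = GFP response above 150% of the DMSO control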;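 also: ratio of well signal to plate DMSO mean so 100% equals DMSO level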). The settings on record: S. cerevisiae MEP2-GFP strain, 3 h, at 10 µM, stronger effect = higher value.
The nature of assay [4]: yeast AGP1-GFP fluorescence change, single-dose – cell-based, flow cytometry, S. cerevisiae, cherry picks, confirmation (AID 2273).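 Also: median GFP channel fluorescence over the whole cell population gate.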 The following applies: S. cerevisiae AGP1-GFP strain, 3 h, at 10 µM.
Assay [5] is described as follows: TOR pathway CIT2 reporter hit retest – S. cerevisiae, GFP fusion, cherry picks, mother/daughter gates, confirmation (AID 2274). The following applies: S. cerevisiae CIT2-GFP strain, flow cytometry, 3 h, at 10 µM, stronger effect = higher value.
Setting [6] is: measured here: daughter cell gate.
Setting [7] is: measured here: mother cell gate.
The mark [8] stands for this setting: measured here: daughter cell gate response.
[9] abbreviates: measured here: mother cell gate response.

Active and inactive are the calls of the source.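 The calls were made as follows, unless noted: active = GFP response above 150% of the DMSO level; inconclusive = fewer than 70 events counted for a yeast strain; inactive = the rest.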

The values below come from PubChem BioAssay.

With `O=C(COc1ccccc1)NNC(=S)NC(=O)c1ccccc1`, the GFP response vs DMSO in assay [1] is 114% (inactive); in assay [1] (setting [6]) it was 118%; in assay [1] (setting [7]), 110%; in assay [3] it was 127% (inactive). In addition, the GFP response relative to DMSO was 171% (active) in assay [2], 165% in assay [2] (setting [8]) and 166% in assay [2] (setting [9]). The GFP response, % of DMSO in assay [4] was 116% (inactive); in assay [5], 108% (inactive); in assay [5] (setting [6]) it was 121%; in assay [5] (setting [7]) it was 98.7%.
For the compound `CCn1c(=O)c(C(=O)NCc2ccc(OC)cc2)c(O)c2ccccc21`, the GFP response vs DMSO in assay [1] is 98.5% (inactive); in assay [1] (setting [6]), 99.5%; in assay [1] (setting [7]), 98.4%; in assay [3], 106% (inactive). In addition, the GFP response relative to DMSO is 97.7% (inactive) in assay [2], 102% in assay [2] (setting [8]) and 97.4% in assay [2] (setting [9]). In addition, the GFP response, % of DMSO in assay [4] was 100% (inactive); in assay [5], 101% (inactive); in assay [5] (setting [6]), 101%; in assay [5] (setting [7]) it was 100%.
As to `CCCn1c(=N)c(C(=O)NC2CCCC2)cc2c(=O)n3cccc(C)c3nc21`, the GFP response vs DMSO in assay [1] was 100% (inactive); in assay [1] (setting [6]), 85.2%; in assay [1] (setting [7]), 78%; in assay [3], 104% (inactive). In addition, the GFP response relative to DMSO in assay [2] is 96.2% (inactive); in assay [2] (setting [8]), 100%; in assay [2] (setting [9]), 99.3%. Besides, the GFP response, % of DMSO in assay [4] and in assay [5] was 104% (inactive) each time.
As to `COc1ccccc1N1CCN(C2CCCN(Cc3cc(F)cc(F)c3)C2)CC1` (stereo not given), the GFP response vs DMSO in assay [1] is 96% (inactive); in assay [1] (setting [6]), 97.3%; in assay [1] (setting [7]), 95.9%; in assay [3], 99.3% (inactive). The GFP response relative to DMSO was 98.9% (inactive) in assay [2], 97.5% in assay [2] (setting [8]) and 98.4% in assay [2] (setting [9]). The GFP response, % of DMSO in assay [4] was 102% (inactive); in assay [5] it was 103% (inactive); in assay [5] (setting [6]), 99.3%; in assay [5] (setting [7]), 104%.
With `Cc1cccc(N=c2c([N+](=O)[O-])nn(-c3ccc(Cl)cc3)n2O)c1`, the GFP response vs DMSO in assay [1] was 97% (inactive); in assay [1] (setting [6]), 95.1%; in assay [1] (setting [7]), 97.7%; in assay [3] it was 102% (inactive). The GFP response relative to DMSO in assay [2] is 111% (inactive); in assay [2] (setting [8]) it was 104%; in assay [2] (setting [9]) it was 114%. Also, the GFP response, % of DMSO in assay [4] is 90.4% (inactive); in assay [5], 107% (inactive); in assay [5] (setting [6]), 103%; in assay [5] (setting [7]), 108%.
As to `O=C(O)C1CCC(NSc2ccccc2[N+](=O)[O-])CC1` (stereo not given), the GFP response vs DMSO was 98.2% (inactive) in assay [1], 95.9% in assay [1] (setting [6]), 95.2% in assay [1] (setting [7]) and 96.8% (inactive) in assay [3]. Also, the GFP response relative to DMSO is 145% (inactive) in assay [2], 133% in assay [2] (setting [8]) and 157% in assay [2] (setting [9]). In addition, the GFP response, % of DMSO in assay [4] was 101% (inactive); in assay [5] it was 97.3% (inactive); in assay [5] (setting [6]), 99.2%; in assay [5] (setting [7]), 94.4%.
Consider `CCCc1nnc(N2C(=O)c3cccc4cccc(c34)C2=O)s1`, for which the GFP response vs DMSO in assay [1] is 103% (inactive); in assay [1] (setting [6]), 103%; in assay [1] (setting [7]) it was 102%; in assay [3], 103% (inactive). Also, the GFP response relative to DMSO is 115% (inactive) in assay [2], 104% in assay [2] (setting [8]) and 113% in assay [2] (setting [9]). The GFP response, % of DMSO in assay [4] is 108% (inactive); in assay [5], 113% (inactive); in assay [5] (setting [6]) it was 106%; in assay [5] (setting [7]), 115%.
Take `CCOC(=O)C1=C(C)N=C2SC(C(=O)OC)=CC(=O)N2C1c1ccc(F)cc1` (stereo not given): the GFP response vs DMSO is 103% (inactive) in assay [1], 101% in assay [1] (setting [6]), 100% in assay [1] (setting [7]) and 91.3% (inactive) in assay [3]. Moreover, the results for the GFP response relative to DMSO in assay [2], in assay [2] (setting [8]) and in assay [2] (setting [9]) were 119% (inactive), 110% and 124%, respectively. In addition, the GFP response, % of DMSO was 90.2% (inactive) in assay [4], 96.5% (inactive) in assay [5], 94.8% in assay [5] (setting [6]) and 94.4% in assay [5] (setting [7]).
`O=C(NCc1cccnc1)c1cnc2n(c1=O)CCS2`: the GFP response vs DMSO in assay [1] was 101% (inactive); in assay [1] (setting [6]), 101%; in assay [1] (setting [7]), 101%; in assay [3], 99.3% (inactive). Further, the GFP response relative to DMSO in assay [2] was 101% (inactive); in assay [2] (setting [8]) it was 104%; in assay [2] (setting [9]), 100%. The GFP response, % of DMSO in assay [4] is 102% (inactive); in assay [5] it was 98.6% (inactive); in assay [5] (setting [6]) it was 101%; in assay [5] (setting [7]), 99.3%.
As for `Cc1ccc2[nH]c(C)c(/C=C/c3cc[n+](C)cc3)c2c1`, the GFP response vs DMSO in assay [1] was 118% (inactive); in assay [1] (setting [6]), 120%; in assay [1] (setting [7]), 117%; in assay [3], 268% (active). Further, the GFP response relative to DMSO was 198% (active) in assay [2], 210% in assay [2] (setting [8]) and 190% in assay [2] (setting [9]). Besides, the GFP response, % of DMSO is 122% (inactive) in assay [4], 223% (active) in assay [5], 241% in assay [5] (setting [6]) and 211% in assay [5] (setting [7]).
For the compound `CCCCNc1c(-c2ccc(SC(C)CC)cc2)nc2ccccn12` (stereo not given), the GFP response vs DMSO is 94.2% (inactive) in assay [1], 88.6% in assay [1] (setting [6]), 95.8% in assay [1] (setting [7]) and 109% (inactive) in assay [3]. Moreover, the results for the GFP response relative to DMSO in assay [2], in assay [2] (setting [8]) and in assay [2] (setting [9]) were 120% (inactive), 114% and 124%, respectively. In addition, the GFP response, % of DMSO is 93.3% (inactive) in assay [4], 92.6% (inactive) in assay [5], 89.9% in assay [5] (setting [6]) and 91.4% in assay [5] (setting [7]).
For the compound `Oc1c(CN2CCN(c3ccccc3)CC2)cc(Br)c2cccnc12`, the GFP response vs DMSO is 99.6% (inactive) in assay [1], 101% in assay [1] (setting [6]), 95.9% in assay [1] (setting [7]) and 153% (inactive) in assay [3]. For the same compound, the GFP response relative to DMSO is 220% (active) in assay [2], 168% in assay [2] (setting [8]) and 231% in assay [2] (setting [9]). For the same compound, the GFP response, % of DMSO in assay [4] is 81.5% (inactive); in assay [5], 103% (inactive); in assay [5] (setting [6]) it was 99.1%; in assay [5] (setting [7]), 93.8%.
`O=S(=O)(c1ccccc1)N1N=C(c2ccccc2)CC1c1ccccc1` (stereo not given): the GFP response vs DMSO in assay [1] was 105% (inactive); in assay [1] (setting [6]), 105%; in assay [1] (setting [7]), 103%; in assay [3], 112% (inactive). Also, the GFP response relative to DMSO is 97% (inactive) in assay [2], 97.5% in assay [2] (setting [8]) and 97.3% in assay [2] (setting [9]). Moreover, the GFP response, % of DMSO in assay [4] was 99.4% (inactive); in assay [5], 106% (inactive); in assay [5] (setting [6]) it was 108%; in assay [5] (setting [7]), 104%.
As for `O=C(CSCc1cccc(Br)c1)N=Nc1c(O)[nH]c2ccccc12`, the GFP response vs DMSO in assay [1] was 76.9% (inactive); in assay [1] (setting [6]), 67.8%; in assay [1] (setting [7]) it was 73%; in assay [3], 124% (inactive). Further, the GFP response relative to DMSO in assay [2] is 126% (inactive); in assay [2] (setting [8]) it was 102%; in assay [2] (setting [9]), 126%. Also, the GFP response, % of DMSO in assay [4] is 137% (inactive); in assay [5] it was 130% (inactive); in assay [5] (setting [6]) it was 110%; in assay [5] (setting [7]), 129%.
For `COc1ccc(N2CCN(C(=O)CCc3nnc4ccc(N5CCCC5)nn34)CC2)cc1`, the GFP response vs DMSO in assay [1] was 101% (inactive); in assay [1] (setting [6]), 99.2%; in assay [1] (setting [7]), 101%; in assay [3], 100% (inactive). Also, the GFP response relative to DMSO in assay [2] was 96.2% (inactive); in assay [2] (setting [8]), 98.7%; in assay [2] (setting [9]), 97.2%. The GFP response, % of DMSO is 97.8% (inactive) in assay [4], 104% (inactive) in assay [5], 101% in assay [5] (setting [6]) and 104% in assay [5] (setting [7]).
With `CCCn1nc(C(=O)OCC(=O)c2ccc3c(c2)NC(=O)CO3)c2ccccc2c1=O`, the GFP response vs DMSO in assay [1] was 97.2% (inactive); in assay [1] (setting [6]), 96.6%; in assay [1] (setting [7]), 96.5%; in assay [3], 105% (inactive). The GFP response relative to DMSO in assay [2] is 98.2% (inactive); in assay [2] (setting [8]) it was 97.5%; in assay [2] (setting [9]), 98.4%. The GFP response, % of DMSO was 96.3% (inactive) in assay [4], 100% (inactive) in assay [5], 97.4% in assay [5] (setting [6]) and 101% in assay [5] (setting [7]).
Turning to `CCCn1c(=O)c(C(=O)Nc2ccccc2C(=O)OCC)c(O)c2ccccc21`, the GFP response vs DMSO was 95.1% (inactive) in assay [1], 96.7% in assay [1] (setting [6]), 95.2% in assay [1] (setting [7]) and 108% (inactive) in assay [3]. Moreover, the GFP response relative to DMSO in assay [2] was 95.3% (inactive); in assay [2] (setting [8]), 94.4%; in assay [2] (setting [9]), 97.4%. The GFP response, % of DMSO was 110% (inactive) in assay [4], 100% (inactive) in assay [5], 103% in assay [5] (setting [6]) and 100% in assay [5] (setting [7]).
